From ChEMBL document CHEMBL3407343, “Functionalized tetrahydro-1H-pyrido[4,3-b]indoles: a novel chemotype with Sirtuin 2 inhibitory activity” (Eur J Med Chem, 2015) come the findings set out here.

Values after ≈ are worked out from the molar mass of the structure shown. Active and inactive are the calls of the source. The rule behind the calls is not given here.

For one data set, the species on record is Homo sapiens. Kind of data set: Inhibition of protease (unknown origin) using deacetylated peptide as substrate assessed as luminescence at 25 uM after 30 mins relative to control. Set-up: scale not given: the % may be the effect or the level left.
For data set [1], the target named is T1, NAD-dependent protein deacetylase sirtuin-2 (Homo sapiens) (UniProt Q8IXJ6).
T1 sequence (whole entry): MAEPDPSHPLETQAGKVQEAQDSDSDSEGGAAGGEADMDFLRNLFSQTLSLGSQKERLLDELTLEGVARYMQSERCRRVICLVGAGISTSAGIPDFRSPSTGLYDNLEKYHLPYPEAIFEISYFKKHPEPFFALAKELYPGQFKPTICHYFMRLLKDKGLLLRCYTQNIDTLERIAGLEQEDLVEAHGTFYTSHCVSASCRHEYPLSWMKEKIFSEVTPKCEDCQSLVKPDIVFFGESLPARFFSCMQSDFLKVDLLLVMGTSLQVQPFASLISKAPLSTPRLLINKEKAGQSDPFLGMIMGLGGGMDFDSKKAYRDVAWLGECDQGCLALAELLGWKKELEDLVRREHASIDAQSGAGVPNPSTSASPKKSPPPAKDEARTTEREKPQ
The data set can be described thus: Inhibition of SIRT2 in human HepG2 cells assessed as increase in acetylated p53 at Lys382 and alpha-tubulin level at 2 to 4 uM after 6 hrs by Western blot analysis. The format is cell-based. The method, boiled down:
(§1)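 Cells seeded at 50,000 cells/mL in high-glucose DMEM containing compound (0.5% v/v DMSO) and incubated at 37 °C, 5% CO2: HepG2 6 h, MDA-MB-231 24 h. Washed cells were lysed on ice ≥20 min in Tris/NaCl/EDTA/Triton buffer with protease and phosphatase inhibitors, then protein measured by Bradford. SDS-PAGE blots were probed overnight at 4 °C with primary antibodies and detected by HRP/ECL, with re-probing after stripping. Each blot was repeated ≥3 times.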

The nature of data set [2]: Solubility of the compound in phosphate buffer at pH 7.4 at 25 degC by turbimetric method. The format is physicochemical. In outline:
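Turbidimetric solubility. Compound from DMSO stock was added to phosphate buffer pH 7.4 at 1–50 µM final, with 1% v/v DMSO. Plate shaken 30 min at 25 °C and absorbance read at 620 nm. Solubility is assigned to the concentration range where absorbance rises two-fold or more, from 3 separate determinations.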

A short description of data set [3]: Self-aggregation of the compound in PBS assessed as derived light scattering count rate at 1 uM at pH 7.4 (reference value: 15.5 +/- 0.4 kilocount/sec). The format is physicochemical. Particulars: buffer, pH 7.4, 1 µM.
The target in data set [4] is T1, NAD-dependent protein deacetylase sirtuin-2 (Homo sapiens). Kind of data set: (§2) Non-competitive inhibition of human recombinant SIRT2 using Z-QPK(Me)2K(Ac) as substrate assessed as decrease in maximal enzyme activity preincubated for 60 mins followed by substrate addition measured after 30 mins by double-reciprocal plot analysis in presence of 185 to 5000 uM NAD+. In outline:
(§3)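 Recombinant human SIRT2 at 0.2 unit/well, preincubated 60 min at 25 °C (400 rpm) with inhibitor at four levels including zero, 2.5% DMSO. Detection reagent (acetylated Z-QPK(Me)2K(Ac)-aminoluciferin, NAD and developer) was premixed 60 min at 37 °C, added, and incubated 30 min at 25 °C before luminescence was read. For line 17, substrate was varied (4.12–333.3 µM) at fixed NAD. For line 16, NAD was varied (four levels) at 38.5 µM substrate. Double-reciprocal plots were made, and their slopes replotted against inhibitor concentration for apparent Ki.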

The target of data set [5] is T2, NAD-dependent protein deacetylase sirtuin-2 (Homo sapiens, UniProt Q8IXJ6).
T2 sequence (Q8IXJ6 whole entry): T1 sequence (whole entry)
Described as §2. The settings on record: read-out: Ki(app). In outline:
as §3

In the next data set the test system is MDA-MB-231. The data set can be described thus: Growth inhibition of human MDA-MB-231 cells after 72 hrs by MTS assay. The format is functional, cell-based. Particulars: MDA-MB-231, 72 h. In outline: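 Cells in DMEM with 10% heat-treated FBS and penicillin/streptomycin, subcultured at 85–90% confluence and used within 15 passages. Seeded 2500 cells/well and grown 24 h, then compound was added (0.5% v/v DMSO final) for 72 h at 37 °C, 5% CO2. MTS was added for 4 h in the dark and absorbance read at 490 nm. Viability is corrected for compound and vehicle blanks.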

Data set [6] addresses T1, NAD-dependent protein deacetylase sirtuin-2 (Homo sapiens). Kind of data set: Inhibition of SIRT2 in human MDA-MB-231 cells assessed as increase in acetylated p53 at Lys382 and alpha-tubulin level at 2 to 4 uM after 24 hrs by Western blot analysis. The format is cell-based. The method, boiled down: as §1
The target in data set [7] is T2, NAD-dependent protein deacetylase sirtuin-2. The data set can be described thus: Inhibition of human recombinant SIRT2 assessed as deacetylation of N-acetyl lysine residue in p53 (317 to 320) after 30 mins by luciferase-mediated luminescence assay.
A short description of data set [8]: Self-aggregation of the compound in PBS assessed as derived light scattering count rate at 10 uM at pH 7.4 (reference value: 15.5 +/- 0.4 kilocount/sec). The format is physicochemical. The settings on record: buffer, pH 7.4, 10 µM.

As for `CCCCCCCCn1c2c(c3cc(-c4ccc(S(C)(=O)=O)cc4)ccc31)CNCC2`, the Activity came out at 94.9% in the data set filed under Homo sapiens, 15.6 kC/sec in data set [3] and 95 kC/sec in data set [8]. The inhibition entry in data set [1] and in data set [6] was “Active” throughout. Also, in data set [2], the kinetic solubility stood at 3.1 µM (≈ 1.36 µg/mL). Also, in [4], the inhibition entry was “Dose-dependent effect”. Further, in data set [5], the Ki was 3.7 µM. The IC50 in the data set on MDA-MB-231 stood at 2.1 µM; in [7], 3.8 µM.
